Measurements published in ChEMBL document CHEMBL1255376, “Comparative surveillance study of telavancin activity against recently collected gram-positive clinical isolates from across the United States” (2008).
≈ marks a conversion by molar mass, not a printed value.

What was measured:
Assay type in all cases: functional
Enterococcus faecalis [1] = assay: Antibacterial activity against vancomycin-resistant and teichoplanin-susceptible Enterococcus faecalis clinical isolate by broth microdilution method
Outline: (§1)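 MICs by CLSI broth microdilution in frozen trays pre-loaded with serial dilutions of each agent. Quality-control strains run in parallel: E. faecalis ATCC 29212 and ATCC 51299, S. aureus ATCC 29213, S. pneumoniae ATCC 49619. Comparator susceptibility categories follow CLSI breakpoints. Methicillin resistance in staphylococci assigned from the oxacillin MIC.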

Staphylococcus aureus [2] = assay: Antibacterial activity against vancomycin-, methicillin-resistant Staphylococcus aureus VRS1 by broth microdilution method
Outline: (§2)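 VISA and VRSA strains from the NARSA repository were tested separately from the surveillance isolates. MICs by CLSI broth microdilution in frozen trays with serial dilutions. Quality-control strains run in parallel. Susceptibility categories follow CLSI breakpoints, and methicillin resistance was assigned from the oxacillin MIC.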

Staphylococcus capitis [3] = assay: Antibacterial activity against daptomycin-nonsusceptible Staphylococcus capitis isolate 1285355 by broth microdilution method
Outline: (§3)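 MIC by CLSI broth microdilution in frozen microtiter trays holding serial dilutions of each agent, prepared from standard laboratory powders. E. faecalis ATCC 29212 and ATCC 51299, S. aureus ATCC 29213 and S. pneumoniae ATCC 49619 run in parallel as quality-control strains. Comparator susceptibility interpreted with CLSI breakpoints.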

Staphylococcus capitis [4] = assay: Antibacterial activity against methicillin-resistant coagulase-negative Staphylococcus capitis clinical isolate by broth microdilution method; outline: as §1
[5] = Antibacterial activity against Streptococcus sp. Group G clinical isolate by broth microdilution method; outline: as §3
Staphylococcus cohnii [6] = assay: Antibacterial activity against methicillin-susceptible coagulase-negative Staphylococcus cohnii clinical isolate by broth microdilution method; outline: as §1
Streptococcus sanguinis = assay: Antibacterial activity against Streptococcus sanguinis clinical isolate by broth microdilution method; outline: as §3
Enterococcus faecium [7] = assay: Antibacterial activity against vancomycin- and teichoplanin-nonsusceptible Enterococcus faecium clinical isolate by broth microdilution method; outline: as §1
Staphylococcus simulans [8] = assay: Antibacterial activity against methicillin-susceptible coagulase-negative Staphylococcus simulans clinical isolate by broth microdilution method; outline: as §1
Mammaliicoccus sciuri [9] = assay: Antibacterial activity against methicillin-resistant coagulase-negative Staphylococcus sciuri clinical isolate by broth microdilution method; outline: as §1
Streptococcus equinus = assay: Antibacterial activity against Streptococcus bovis clinical isolate by broth microdilution method; outline: as §3
[10] = tested on: Staphylococcus saprophyticus; assay: Antibacterial activity against methicillin-resistant coagulase-negative Staphylococcus saprophyticus clinical isolate by broth microdilution method; outline: as §1
Streptococcus pneumoniae [11] = assay: Antibacterial activity against penicillin resistant Streptococcus pneumoniae clinical isolate by broth microdilution method; outline: as §1
Staphylococcus aureus [12] = assay: Antibacterial activity against methicillin-susceptible Staphylococcus aureus clinical isolate by broth microdilution method; outline: as §1
Staphylococcus simulans [13] = assay: Antibacterial activity against methicillin-resistant coagulase-negative Staphylococcus simulans clinical isolate by broth microdilution method; outline: as §1
Streptococcus pyogenes = assay: Antibacterial activity against Streptococcus pyogenes clinical isolate by broth microdilution method; outline: as §3
[14] = tested on: Staphylococcus haemolyticus; assay: Antibacterial activity against methicillin-susceptible coagulase-negative Staphylococcus haemolyticus clinical isolate by broth microdilution method; outline: as §1
Streptococcus oralis = assay: Antibacterial activity against Streptococcus oralis clinical isolate by broth microdilution method; outline: as §3
Staphylococcus [15] = assay: Antibacterial activity against daptomycin-nonsusceptible coagulase-negative Staphylococcus isolate 1285835 by broth microdilution method; outline: as §3
Staphylococcus xylosus [16] = assay: Antibacterial activity against methicillin-susceptible coagulase-negative Staphylococcus xylosus clinical isolate by broth microdilution method; outline: as §1
Staphylococcus cohnii [17] = assay: Antibacterial activity against methicillin-resistant coagulase-negative Staphylococcus cohnii clinical isolate by broth microdilution method; outline: as §1
Streptococcus agalactiae = assay: Antibacterial activity against Streptococcus agalactiae clinical isolate by broth microdilution method; outline: as §3
Staphylococcus aureus [18] = assay: Antibacterial activity against vancomycin-intermediate methicillin-resistant Staphylococcus aureus NRS17 by broth microdilution method; outline: as §2
Staphylococcus warneri [19] = assay: Antibacterial activity against methicillin-resistant coagulase-negative Staphylococcus warneri clinical isolate by broth microdilution method; outline: as §1
Staphylococcus hominis = assay: Antibacterial activity against methicillin-susceptible coagulase-negative Staphylococcus hominis clinical isolate by broth microdilution method; outline: as §1
Staphylococcus aureus [20] = assay: Antibacterial activity against methicillin-resistant Staphylococcus aureus clinical isolate by broth microdilution method; outline: as §1
[21] = tested on: Staphylococcus saprophyticus; assay: Antibacterial activity against methicillin-susceptible coagulase-negative Staphylococcus saprophyticus clinical isolate by broth microdilution method; outline: as §1
Streptococcus pneumoniae [22] = assay: Antibacterial activity against penicillin intermediate Streptococcus pneumoniae clinical isolate by broth microdilution method; outline: as §1
[23] = Antibacterial activity against Streptococcus sp. Group C clinical isolate by broth microdilution method; outline: as §3
Streptococcus sp. = assay: Antibacterial activity against Streptococcus sp. Group F clinical isolate by broth microdilution method
Outline: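 MIC by CLSI broth microdilution in frozen microtiter trays holding serial dilutions of each agent, prepared from standard laboratory powders. Comparator susceptibility interpreted with CLSI breakpoints.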

Staphylococcus [24] = assay: Antibacterial activity against methicillin-susceptible coagulase-negative unspeciated Staphylococcus clinical isolate by broth microdilution method; outline: as §1
Enterococcus faecalis [25] = assay: Antibacterial activity against vancomycin-susceptible Enterococcus faecalis clinical isolate by broth microdilution method; outline: as §1
Mammaliicoccus sciuri [26] = assay: Antibacterial activity against methicillin-susceptible coagulase-negative Staphylococcus sciuri clinical isolate by broth microdilution method; outline: as §1
[27] = tested on: Staphylococcus epidermidis; assay: Antibacterial activity against methicillin-resistant coagulase-negative Staphylococcus epidermidis clinical isolate by broth microdilution method; outline: as §1
Staphylococcus warneri [28] = assay: Antibacterial activity against methicillin-susceptible coagulase-negative Staphylococcus warneri clinical isolate by broth microdilution method; outline: as §1
Enterococcus faecium [29] = assay: Antibacterial activity against vancomycin-resistant and teichoplanin-susceptible Enterococcus faecium clinical isolate by broth microdilution method; outline: as §1
Staphylococcus aureus [30] = assay: Antibacterial activity against vancomycin-, methicillin-resistant Staphylococcus aureus VRS2 by broth microdilution method; outline: as §2
Staphylococcus xylosus [31] = assay: Antibacterial activity against methicillin-resistant coagulase-negative Staphylococcus xylosus clinical isolate by broth microdilution method; outline: as §1

Q: What does the source list for `CN[C@H](CC(C)C)C(=O)N[C@H]1C(=O)N[C@@H](CC(N)=O)C(=O)N[C@H]2C(=O)N[C@H]3C(=O)N[C@H](C(=O)N[C@H](C(=O)O)c4cc(O)cc(O)c4-c4cc3ccc4O)[C@H](O)c3ccc(c(Cl)c3)Oc3cc2cc(c3O[C@@H]2O[C@H](CO)[C@@H](O)[C@H](O)[C@H]2O[C@H]2C[C@](C)(N)[C@H](O)[C@H](C)O2)Oc2ccc(cc2Cl)[C@H]1O` [VANCOMYCIN]?
A: MIC (Enterococcus faecalis [1]): 32 µg/mL (≈ 22.1 µM); MIC (Staphylococcus aureus [2]): > 32 µg/mL; MIC (Staphylococcus capitis [3]): 2 µg/mL (≈ 1.38 µM); MIC50 (Staphylococcus capitis [4]): 2 µg/mL (≈ 1.38 µM); MIC90 (Staphylococcus capitis [4]): 2 µg/mL (≈ 1.38 µM); MIC [5]: 0.25 µg/mL (≈ 0.173 µM); MIC50 [5]: 0.25 µg/mL (≈ 0.173 µM); MIC90 [5]: 0.5 µg/mL (≈ 0.345 µM); MIC50 (Staphylococcus cohnii [6]): 1 µg/mL (≈ 0.69 µM); MIC90 (Staphylococcus cohnii [6]): 2 µg/mL (≈ 1.38 µM); MIC50 (Streptococcus sanguinis): 0.5 µg/mL (≈ 0.345 µM); MIC90 (Streptococcus sanguinis): 0.5 µg/mL (≈ 0.345 µM); MIC50 (Enterococcus faecium [7]): 512 µg/mL (≈ 353 µM); MIC90 (Enterococcus faecium [7]): 512 µg/mL (≈ 353 µM); MIC50 (Staphylococcus simulans [8]): 1 µg/mL (≈ 0.69 µM); MIC90 (Staphylococcus simulans [8]): 2 µg/mL (≈ 1.38 µM); MIC50 (Mammaliicoccus sciuri [9]): 2 µg/mL (≈ 1.38 µM); MIC90 (Mammaliicoccus sciuri [9]): 2 µg/mL (≈ 1.38 µM); MIC50 (Streptococcus equinus): 0.5 µg/mL (≈ 0.345 µM); MIC90 (Streptococcus equinus): 0.5 µg/mL (≈ 0.345 µM); MIC50 [10]: 2 µg/mL (≈ 1.38 µM); MIC90 [10]: 2 µg/mL (≈ 1.38 µM); MIC (Streptococcus pneumoniae [11]): 0.25 µg/mL (≈ 0.173 µM); MIC50 (Streptococcus pneumoniae [11]): 0.25 µg/mL (≈ 0.173 µM); MIC90 (Streptococcus pneumoniae [11]): 0.5 µg/mL (≈ 0.345 µM); MIC50 (Staphylococcus aureus [12]): 1 µg/mL (≈ 0.69 µM); MIC90 (Staphylococcus aureus [12]): 1 µg/mL (≈ 0.69 µM); MIC50 (Staphylococcus simulans [13]): 2 µg/mL (≈ 1.38 µM); MIC90 (Staphylococcus simulans [13]): 2 µg/mL (≈ 1.38 µM); MIC (Streptococcus pyogenes): 0.25 µg/mL (≈ 0.173 µM); MIC50 (Streptococcus pyogenes): 0.25 µg/mL (≈ 0.173 µM); MIC90 (Streptococcus pyogenes): 0.5 µg/mL (≈ 0.345 µM); MIC50 [14]: 1 µg/mL (≈ 0.69 µM); MIC90 [14]: 2 µg/mL (≈ 1.38 µM); MIC50 (Streptococcus oralis): 0.5 µg/mL (≈ 0.345 µM); MIC90 (Streptococcus oralis): 0.5 µg/mL (≈ 0.345 µM); MIC (Staphylococcus [15]): 2 µg/mL (≈ 1.38 µM); MIC50 (Staphylococcus xylosus [16]): 1 µg/mL (≈ 0.69 µM); MIC90 (Staphylococcus xylosus [16]): 2 µg/mL (≈ 1.38 µM); MIC50 (Staphylococcus cohnii [17]): 2 µg/mL (≈ 1.38 µM); MIC90 (Staphylococcus cohnii [17]): 2 µg/mL (≈ 1.38 µM); MIC50 (Streptococcus agalactiae): 0.5 µg/mL (≈ 0.345 µM); MIC90 (Streptococcus agalactiae): 0.5 µg/mL (≈ 0.345 µM); MIC (Staphylococcus aureus [18]): 8 µg/mL (≈ 5.52 µM); MIC50 (Staphylococcus warneri [19]): 2 µg/mL (≈ 1.38 µM); MIC90 (Staphylococcus warneri [19]): 2 µg/mL (≈ 1.38 µM); MIC50 (Staphylococcus hominis): 1 µg/mL (≈ 0.69 µM); MIC90 (Staphylococcus hominis): 2 µg/mL (≈ 1.38 µM); MIC50 (Staphylococcus aureus [20]): 1 µg/mL (≈ 0.69 µM); MIC90 (Staphylococcus aureus [20]): 1 µg/mL (≈ 0.69 µM); MIC50 [21]: 1 µg/mL (≈ 0.69 µM); MIC90 [21]: 2 µg/mL (≈ 1.38 µM); MIC (Streptococcus pneumoniae [22]): 0.25 µg/mL (≈ 0.173 µM); MIC50 (Streptococcus pneumoniae [22]): 0.25 µg/mL (≈ 0.173 µM); MIC90 (Streptococcus pneumoniae [22]): 0.5 µg/mL (≈ 0.345 µM); MIC [23]: 0.25 µg/mL (≈ 0.173 µM); MIC50 [23]: 0.25 µg/mL (≈ 0.173 µM); MIC90 [23]: 0.5 µg/mL (≈ 0.345 µM); MIC (Streptococcus sp.): 0.25 µg/mL (≈ 0.173 µM); MIC50 (Streptococcus sp.): 0.25 µg/mL (≈ 0.173 µM); MIC90 (Streptococcus sp.): 0.5 µg/mL (≈ 0.345 µM); MIC50 (Staphylococcus [24]): 1 µg/mL (≈ 0.69 µM); MIC90 (Staphylococcus [24]): 2 µg/mL (≈ 1.38 µM); MIC50 (Enterococcus faecalis [25]): 1 µg/mL (≈ 0.69 µM); MIC90 (Enterococcus faecalis [25]): 2 µg/mL (≈ 1.38 µM); MIC50 (Mammaliicoccus sciuri [26]): 1 µg/mL (≈ 0.69 µM); MIC90 (Mammaliicoccus sciuri [26]): 2 µg/mL (≈ 1.38 µM); MIC50 [27]: 2 µg/mL (≈ 1.38 µM); MIC90 [27]: 2 µg/mL (≈ 1.38 µM); MIC50 (Staphylococcus warneri [28]): 1 µg/mL (≈ 0.69 µM); MIC90 (Staphylococcus warneri [28]): 2 µg/mL (≈ 1.38 µM); MIC50 (Enterococcus faecium [29]): 128 µg/mL (≈ 88.3 µM); MIC90 (Enterococcus faecium [29]): 512 µg/mL (≈ 353 µM); MIC (Staphylococcus aureus [30]): 32 µg/mL (≈ 22.1 µM); MIC50 (Staphylococcus xylosus [31]): 2 µg/mL (≈ 1.38 µM); MIC90 (Staphylococcus xylosus [31]): 2 µg/mL (≈ 1.38 µM)
